{"source": "ChEMBL document CHEMBL1125740", "about": "“Heterocyclic quinones. 17. A new in vivo active antineoplastic drug: 6,7-bis(1-aziridinyl)-4-[[3-(N,N-dimethylamino)propyl]amino]-5,8- quinazolinedione” (J Med Chem, 1991)", "key": {"L1210 [1]": {"system": "L1210", "test": "Compound was evaluated in vivo for antitumor activity after intraperitoneal administration against L1210(935) for total dose at an optimal dose of 0.5 mg/kg/injection at 1 day schedule.", "format": "functional, Mus musculus", "summary_of_the_method": "(§1)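 L1210 leukemia, maintained in DBA/2 mice, was given ip as 10⁵ cells on day 0 to F1 hybrid or strain-of-origin mice over 18 g, in groups of 8. Dosing was ip from day 1, and mortality was checked daily. Median day of death counts dying mice only. %ILS = 100×(treated − control median day of death)/control median. Tumor-free survivors were counted on day 60. Weight change is g/mouse at nadir.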"}, "[2]": {"test": "Compound was evaluated in vivo for antitumor activity against mammary adenocarcinoma 16/C after injecting the compound intravenously for percent T/C", "format": "functional, Mus musculus", "summary_of_the_method": "(§2)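 30-60 mg tumor fragments implanted sc by trocar on day 0 into C57Bl/6-derived hosts (B16) or C3H/He-derived hosts (16/C). Drug given iv on days 6, 9 and 13 (B16) or 6, 9 and 12 (16/C), 10 mice per group. Tumors measured by caliper. T/C % taken from median tumor burden of treated vs control groups on day 15 (B16) or day 14 (16/C). Body weight change per mouse recorded at nadir.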"}, "[3]": {"test": "Compound was evaluated in vivo for antitumor activity against mammary adenocarcinoma 16/C after injecting the compound intravenously for median", "format": "functional, Mus musculus"}, "P388 [4]": {"system": "P388", "test": "Compound was evaluated in vivo for antitumor activity after intraperitoneal administration against P388/L-PAM(14) for change in body weight at an optimal dose of 0.2 mg/kg/injection at 1,2,3,4 day schedule.", "format": "functional, Mus musculus"}, "P388 [5]": {"system": "P388", "test": "Compound was evaluated in vivo for antitumor activity after intraperitoneal administration against P388 (1313) for median day of death at an optimal dose of 0.25 mg/kg/injection", "format": "functional, Mus musculus"}, "B16 [6]": {"system": "B16", "test": "Compound was evaluated in vivo for antitumor activity against B16 melanoma 1 after injecting the compound intravenously for percent T/C (value in parentheses indicates the day of evaluation)", "format": "functional, Mus musculus"}, "[7]": {"test": "Compound was evaluated in vivo for antitumor activity against colon adenocarcinoma 38 after injecting the compound intravenously for total dose.", "format": "functional, Mus musculus"}, "P388 [8]": {"system": "P388", "test": "Compound was evaluated in vivo for antitumor activity after intraperitoneal administration against P388/L-PAM(14) for mortality range at an optimal dose of 1 mg/kg/injection", "format": "functional, Mus musculus"}, "P388 [9]": {"system": "P388", "test": "Compound was evaluated in vivo for antitumor activity after intraperitoneal administration against P388/L-PAM(14) for change in body weight at an optimal dose of 0.4 mg/kg/injection at 1,2,3,4 day schedule.", "format": "functional, Mus musculus"}, "L1210 [10]": {"system": "L1210", "test": "Compound was evaluated in vivo for antitumor activity after intraperitoneal administration against L1210(935)for change in body weight at an optimal dose of 0.4 mg/kg/injection at 1-4 day schedule.", "format": "functional, Mus musculus", "summary_of_the_method": "as §1"}, "P388 [11]": {"system": "P388", "test": "Compound was evaluated in vivo for antitumor activity after intraperitoneal administration against P388/L-PAM(14) for change in body weight at an optimal dose of 0.1 mg/kg/injection at 1,2,3,4 day schedule.", "format": "functional, Mus musculus"}, "L1210 [12]": {"system": "L1210", "test": "Compound was evaluated in vivo for antitumor activity after intraperitoneal administration against L1210(935)for change in body weight at an optimal dose of 0.1 mg/kg/injection at 1-4 day schedule.", "format": "functional, Mus musculus", "summary_of_the_method": "as §1"}, "P388 [13]": {"system": "P388", "test": "Compound was evaluated in vivo for antitumor activity after intraperitoneal administration against P388/L-PAM(14) for mortality range at an optimal dose of 0.125 mg/kg/injection at 1,4,7,11 day schedule.", "format": "functional, Mus musculus"}, "L1210 [14]": {"system": "L1210", "test": "Compound was evaluated in vivo for antitumor activity after intraperitoneal administration against L1210(935) for mortality range at an optimal dose of 0.5 mg/kg/injection at 1,4,7,11day schedule.", "format": "functional, Mus musculus", "summary_of_the_method": "as §1"}, "P388 [15]": {"system": "P388", "test": "Compound was evaluated in vivo for antitumor activity after intraperitoneal administration against P388/L-PAM(14) for mortality range at an optimal dose of 0.2 mg/kg/injection at 1,2,3,4 day schedule.", "format": "functional, Mus musculus"}, "B16 [16]": {"system": "B16", "test": "Compound was evaluated in vivo for antitumor activity against B16 melanoma after injecting the compound intravenously for median tumor burden", "format": "functional, Mus musculus", "summary_of_the_method": "as §2"}, "P388 [17]": {"system": "P388", "test": "Compound was evaluated in vivo for antitumor activity after intraperitoneal administration against P388/L-PAM(14) for change in body weight at an optimal dose of 0.5 mg/kg/injection at one day schedule.", "format": "functional, Mus musculus"}, "B16 [18]": {"system": "B16", "test": "Compound was evaluated in vivo for antitumor activity against […] B16 melanoma 2 after injecting the compound intravenously for optimal dose", "format": "functional, Mus musculus"}, "P388 [19]": {"system": "P388", "test": "Compound was evaluated in vivo for antitumor activity after intraperitoneal administration against P388/L-PAM(14) for tumor free survivors at an optimal dose of 1 mg/kg/injection", "format": "functional, Mus musculus"}, "P388 [20]": {"system": "P388", "test": "Compound was evaluated in vivo for antitumor activity after intraperitoneal administration against P388/L-PAM(14) for mortality range at an optimal dose of 0.5 mg/kg/injection at one day schedule.", "format": "functional, Mus musculus"}, "P388 [21]": {"system": "P388", "test": "Compound was evaluated in vivo for antitumor activity after intraperitoneal administration against P388/L-PAM(14) for median day of death at an optimal dose of 0.5 mg/kg/injection at 1,4,7,11 day schedule.", "format": "functional, Mus musculus"}, "L1210 [22]": {"system": "L1210", "test": "Compound was evaluated in vivo for antitumor activity after intraperitoneal administration against L1210(935) for tumor free survivors at an optimal dose of 0.25 mg/kg/injection at 1,4,7,11 day schedule.", "format": "functional, Mus musculus", "summary_of_the_method": "as §1"}, "L1210 [23]": {"system": "L1210", "test": "Compound was evaluated in vivo for antitumor activity after intraperitoneal administration against L1210(935)for change in body weight at an optimal dose of 0.5 mg/kg/injection at 1,4,7,11day schedule.", "format": "functional, Mus musculus", "summary_of_the_method": "as §1"}, "[24]": {"test": "Compound was evaluated in vivo for antitumor activity against mammary adenocarcinoma 16/C after injecting the compound intravenously for change in body weight.", "format": "functional, Mus musculus", "summary_of_the_method": "as §2"}, "L1210 [25]": {"system": "L1210", "test": "Compound was evaluated in vivo for antitumor activity after intraperitoneal administration against L1210(935)for % increase in life span at an optimal dose of 0.25 mg/kg/injection at 1,4,7,11day schedule.", "format": "functional", "conditions": "Mus musculus, L1210, ip", "summary_of_the_method": "as §1"}, "P388 [26]": {"system": "P388", "test": "Compound was evaluated in vivo for antitumor activity after intraperitoneal administration against P388 (1313) for total dose at an optimal dose of 1 mg/kg/injection", "format": "functional, Mus musculus"}, "P388 [27]": {"system": "P388", "test": "Compound was evaluated in vivo for antitumor activity after intraperitoneal administration against P388 (1313) for % increase in life span at an optimal dose of 0.4 mg/kg/injection", "format": "functional", "conditions": "Mus musculus, P388, ip"}, "L1210 [28]": {"system": "L1210", "test": "Compound was evaluated in vivo for antitumor activity after intraperitoneal administration against L1210(935) for total dose at an optimal dose of 0.4 mg/kg/injection at 1-4 day schedule.", "format": "functional, Mus musculus", "summary_of_the_method": "as §1"}, "P388 [29]": {"system": "P388", "test": "Compound was evaluated in vivo for antitumor activity after intraperitoneal administration against P388/L-PAM(14) for mortality range at an optimal dose of 0.25 mg/kg/injection at 1,4,7,11 day schedule.", "format": "functional, Mus musculus"}, "[30]": {"test": "Compound was evaluated in vivo for antitumor activity against Glasgow osteogenic sarcoma after injecting the compound intravenously for toxicity related death.", "format": "functional, Mus musculus", "summary_of_the_method": "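Glasgow osteogenic sarcoma in C57Bl/6-derived hosts: 30-60 mg fragments implanted sc by trocar on day 0. Drug given iv on days 3, 6 and 9, 7 mice per group. Tumors measured by caliper. Median tumor burden recorded on day 10. Body weight change per mouse recorded at nadir. Toxicity-related deaths counted.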"}, "P388 [31]": {"system": "P388", "test": "Compound was evaluated in vivo for antitumor activity after intraperitoneal administration against P388/L-PAM(12) for median day of death at an optimal dose of 0.75 mg/kg/injection", "format": "functional, Mus musculus"}}, "note": "“And” between values parts separate entries of the source, which are not always exact repeats. Equal entries are not always repeated.", "data": [{"smiles": "CN(C)CCCNc1ncnc2c1C(=O)C(N1CC1)=C(N1CC1)C2=O", "values": [{"measurement": "Total dose", "setting": "L1210 [1]", "result": 0.5, "unit": "mg/kg"}, {"measurement": "T/C", "setting": "[2]", "result": "48% and 68%"}, {"measurement": "Tumor burden", "setting": "[3]", "result": 895, "unit": "mg"}, {"measurement": "Change of weight", "setting": "P388 [4]", "result": 1.7, "unit": "g mouse-1"}, {"measurement": "Median day of death", "setting": "P388 [5]", "result": 19}, {"measurement": "T/C", "setting": "B16 [6]", "result": 76, "unit": "%"}, {"measurement": "Total dose", "setting": "[7]", "result": 0.5, "unit": "mg/kg"}, {"measurement": "Mortality", "setting": "P388 [8]", "result": 26, "unit": "days"}, {"measurement": "g/mouse", "setting": "P388 [9]", "result": 0.9}, {"measurement": "Change in body weight", "setting": "L1210 [10]", "result": 0.3, "unit": "g mouse-1"}, {"measurement": "Change in body weight", "setting": "P388 [11]", "result": 0.5, "unit": "g mouse-1"}, {"measurement": "Change in body weight", "setting": "L1210 [12]", "result": 0.4, "unit": "g mouse-1"}, {"measurement": "Mortality", "setting": "P388 [13]", "result": 27, "unit": "days"}, {"measurement": "Mortality", "setting": "L1210 [14]", "result": 18, "unit": "days"}, {"measurement": "Mortality", "setting": "P388 [15]", "result": 20, "unit": "days"}, {"measurement": "Tumor burden", "setting": "B16 [16]", "result": "2002 mg and 3807 mg"}, {"measurement": "Change in body weight", "setting": "P388 [17]", "result": 1.3}, {"measurement": "Optimal dose", "setting": "B16 [18]", "result": 0.2, "unit": "mg/kg"}, {"measurement": "Survivors", "setting": "P388 [19]", "result": 0}, {"measurement": "Mortality", "setting": "P388 [20]", "result": 22, "unit": "days"}, {"measurement": "Median day of death", "setting": "P388 [21]", "result": 22.5}, {"measurement": "Survivors", "setting": "L1210 [22]", "result": 0}, {"measurement": "Change in body weight", "setting": "L1210 [23]", "result": 1.1, "unit": "g mouse-1"}, {"measurement": "Change in body weight", "setting": "[24]", "result": "0.5 g mouse-1 and 1 g mouse-1"}, {"measurement": "ILS at 0.25 mg/kg", "setting": "L1210 [25]", "result": 18, "unit": "%"}, {"measurement": "Optimal dose", "setting": "P388 [26]", "result": 1, "unit": "mg/kg"}, {"measurement": "ILS at 0.4 mg/kg", "setting": "P388 [27]", "result": 91, "unit": "%"}, {"measurement": "Total dose", "setting": "L1210 [28]", "result": 1.6, "unit": "mg/kg"}, {"measurement": "Mortality", "setting": "P388 [29]", "result": 20, "unit": "days"}, {"measurement": "Toxicity", "setting": "[30]", "result": 0}, {"measurement": "Median day of death", "setting": "P388 [31]", "result": 15.5}]}]}
